# According to PubChem BioAssay AID1885 (Broad Institute, 2009):
# In all, about 300,000 compounds went through this assay and about 4,400 (1.5%) were called active.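 Rule for the calls: active = mean inhibition across valid replicates above about 55% (limit read from the data); inconclusive = mean below that limit but half or more replicates reach it; inactive = mean below it, under half of replicates reach it.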 The sample as a whole holds a higher share of actives than the screen did.
# Assay: Trypanosoma cruzi replication blockers in host cells – luminescence, NIH3T3 host cells, primary screen (AID 1885);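 note: signal also drops with host cell toxicity which is not excluded here; 0% = plate median of DMSO wells and 100% = zero luminescence signal; higher percent means less beta-gal luminescence so fewer parasites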
# Conditions: T. cruzi beta-gal in NIH3T3, luminescence, 90 h; active compounds read high; concentration not given here
# Procedure, shortened: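 Incubation – ≥90 h infection period, 3 h prior cell attachment · System – NIH/3T3 fibroblasts plus reporter T. cruzi · Doses – compound pinned at 50 nL/well, DMSO · Read-out basis – percent inhibition of parasite-derived β-gal signal · Signal – luminescent β-galactosidase signal after 60 min lysis · Also added – 5000 T. cruzi trypomastigotes/well · Medium – Low-serum DMEM with 2% FBS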
row,SMILES,inhibition
1,O=C(Nc1cccc(-c2nc3ncccc3o2)c1)c1ccco1,69.4% (active)
2,COc1ccc(NC(=O)CSc2nnc(Cc3ccccc3)c(=O)n2N)cc1,-3.84% (inactive)
3,COc1ccc(C(=O)NC(=S)N2CCCCC2c2cccnc2)cc1OC (centres undefined),57.2% (active)
4,O=C1CSC(c2ccccc2)N1c1nc(-c2ccc(Cl)cc2Cl)cs1 (centres undefined),28.7% (inactive)
5,CCCN(CC(=O)Nc1ccccc1OC)C(=O)CCC(=O)c1ccc(F)cc1,0.665% (inactive)
6,O=C1CN(C(=O)COc2c(Cl)cccc2Cl)c2ccccc2N1,-8.97% (inactive)
7,O=C(NNC(=O)c1cc(-c2ccccc2Cl)nc2ccccc12)c1csc(N2CCOCC2)n1,-2.25% (inactive)
8,COc1cc(NC(=O)CSc2ccc(-c3cccnc3)nn2)cc(OC)c1,1.76% (inactive)
9,c1ccc(Cc2ccc(OCCn3ccnc3)cc2)cc1,28.2% (inactive)
10,CC(=O)Nc1ccc(NC(=O)COc2ncnc3ccccc23)cc1,-17.1% (inactive)
11,CC(Nc1nc(N2CCCC2)nc2ccccc12)c1ccccc1 (centres undefined),58.1% (active)
12,COc1cc(Br)c(-c2sc(Nc3ccccc3)n[n+]2-c2ccccc2)cc1OC,0.144% (inactive)
13,CCCOc1ccc(C(=O)NCCc2ccccc2)cc1,9.57% (inactive)
14,CC1(C)CC(N2CCN(C(c3ccccc3)c3ccccc3)CC2)=CC(=[N+]2CCCCC2)C1,63.6% (active)
15,COc1ccc(C(CNC(=O)c2cccc(NS(=O)(=O)c3ccc(C)c(F)c3)c2)N2CCCC2)cc1 (centres undefined),-13.1% (inactive)
16,COc1ccc2cc(S(=O)(=O)Nc3ccccn3)ccc2c1,4.63% (inactive)
17,COc1ccc(C(C)NC(=O)C2CCCC2)cc1 (centres undefined),-4.14% (inactive)
18,Cc1cccc(CN2CCC(CNC(=O)Nc3ccc(F)c(Cl)c3)CC2)c1,46.2% (inactive)
19,O=[N+]([O-])c1ccc2oc(-c3cccc(O)c3)nc2c1,-23.1% (inactive)
20,O=c1[nH]c(N2CCOCC2)nc2ccccc12,-3.83% (inactive)
21,COc1cccc(CNCCc2c[nH]c3ccccc23)c1OCc1ccccc1F,39.3% (inactive)
22,CC(Oc1ccc(Br)cc1)C(=O)NCC(c1ccco1)N1CCCCC1 (centres undefined),-0.255% (inactive)
23,Cc1ccc(S(=O)(=O)CCC(=O)Nc2nnc(CC(C)C)s2)cc1,-32% (inactive)
24,S=C(NCc1ccc(Cl)cc1)NC12CC3CC(CC(C3)C1)C2,57.1% (active)
25,COc1ccc(S(=O)(=O)N2CCSCC2)cc1,5.81% (inactive)
26,NC(=O)c1c(NC(=O)c2ccccc2)sc2c1CCCC2,12.5% (inactive)
27,Cc1ccc(S(=O)(=O)N2CCN(C(=O)c3ccccc3-c3nc4ccccc4s3)CC2)c(C)c1,-3.66% (inactive)

row,SMILES,inhibition
1,COc1ccc(CNc2ccc3c(c2)CCC3)cc1OC,65.6% (active)
2,Cc1nn(CCOc2ccc(Br)cc2)c(C)c1[N+](=O)[O-],10.6% (inactive)
3,CCCCn1c(N)c(N(CCC(C)C)C(=O)c2ccc(COc3ccccc3)o2)c(=O)[nH]c1=O,0.734% (inactive)
4,COc1ccccc1C(=O)NC(=O)COC(=O)C1CC1,5.64% (inactive)
5,NNC(=O)CSc1nnc(-c2ccccc2)n1-c1ccccc1,-6.88% (inactive)
6,COc1ccc(C(=O)NCC(=O)N/N=C/c2ccc([N+](=O)[O-])o2)cc1OC,-11% (inactive)
7,CC(C)(C)NC(=O)Cn1cnc([N+](=O)[O-])n1,50.4% (inactive)
8,Cc1ccc(C(=O)N2CCC(n3nccc3NC(=O)Nc3cccc(F)c3)CC2)cn1,-8.51% (inactive)
9,CC(C(=O)NCC1CCCCC1)N(C)Cc1cccc(Cl)c1 (centres undefined),10.6% (inactive)
10,Cc1ccccc1OCC(O)CN1CCN(c2ccccn2)CC1 (centres undefined),0.87% (inactive)
11,COc1cc(C(=O)Nc2oc(-c3ccccc3)c(-c3ccccc3)c2C#N)cc(OC)c1OC,12.7% (inactive)
12,Cc1cc(C)c2nc3nc(C)cc(C)c3c(N)c2c1,58.9% (active)
13,CCOC(=O)N1CCC(N2Cc3cccc(C(=O)Nc4c(C)cccc4CC)c3C2=O)CC1,22% (inactive)
14,Oc1ccc(CN2CCN(c3ncccn3)CC2)cc1,-5.02% (inactive)
15,CCOc1ccc(CCNC(=O)C(CC)n2nc(C)n3c(cc4sccc43)c2=O)cc1OCC (centres undefined),59.3% (active)
16,C=CCOc1cccc(CNCc2cccnc2)c1,17.4% (inactive)
17,N/C(=N\OC(=O)COc1ccc([N+](=O)[O-])cc1)c1ccc(Br)cc1,-1.86% (inactive)
18,Oc1ccc(N=Nc2nccs2)c(O)c1,47.7% (inactive)
19,C=CC1=C(C(=O)O)N2C(=O)[C@@H](NC(=O)/C(=N/OCC(=O)O)c3csc(N)n3)[C@H]2SC1,-7.4% (inactive)
20,CSc1ncccc1C(=O)N1CCCC(CCC(=O)NCc2ccccc2F)C1 (centres undefined),2.43% (inactive)
21,O=C(NCC(c1ccco1)N1CCc2ccccc21)c1cccc(F)c1 (centres undefined),-6.59% (inactive)
22,COc1ccc(NC(=O)N2CCCC(C(=O)Nc3ccccc3OC)C2)cc1 (centres undefined),-10.9% (inactive)
23,COc1ccc(NC(=O)CCS(=O)(=O)c2cc3c(cc2Cl)NC(=O)CO3)cc1OC,1.37% (inactive)
24,O=C(N/N=C/c1ccccn1)c1cccnc1,3.75% (inactive)
25,c1ccc2c(NC3C4CC5CC(C4)CC3C5)nc(N3CCOCC3)nc2c1 (centres undefined),54.9% (active)
26,Cn1c(CCc2ccccc2)nnc1SCC(N)=O,-8.67% (inactive)
27,Cc1ccc2nc(N3CCN(C(=O)c4ccco4)CC3)sc2c1,-3.92% (inactive)
